From ChEMBL document CHEMBL1124770, “Synthesis and pharmacological evaluation of amino, azido, and nitrogen mustard analogues of 10-substituted cannabidiol and 11- or 12-substituted delta 8-tetrahydrocannabinol” (1990)

Key:
Assay type in all cases: functional
Mus musculus [1] = test: Evaluated for hypothermic activity in mice at a dose of 3 mg/Kg.
Method in brief: (§1)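 Mice dosed by tail-vein injection (0.1 mL/10 g) in ethanol/emulphor/saline (1:1:18). Body temperature change (°C) measured by previously reported methods. Vehicle and Δ9-THC positive controls run each day. Mean ± SEM; ANOVA with Dunnett's t test versus control, p < 0.05 two-tailed.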

Mus musculus [2] = test: Evaluated for catalepsy activity in mice and percentage immobility was determined at a concentration of 3 mg/kg.
Method in brief: (§2)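 Mice, single tail-vein injection (0.1 mL/10 g) in ethanol/emulphor/saline (1:1:18). Catalepsy scored by ring test as % immobility, per previously reported methods. Vehicle and Δ9-THC positive-control groups run in each daily experiment. Mean ± SEM; ANOVA with Dunnett's t test versus control, p < 0.05 two-tailed.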

Mus musculus [3] = test: Evaluated for reduction in spontaneous locomotor activity in mice, at a dose of 0 mg/Kg
Method in brief: (§3)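 Tail-vein injection in mice (0.1 mL/10 g; ethanol/emulphor/saline 1:1:18). Spontaneous locomotor activity counted as counts/10 min, per previously reported methods. Daily vehicle and Δ9-THC positive controls. Mean ± SEM; ANOVA with Dunnett's t test, p < 0.05 two-tailed.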

Mus musculus [4] = test: Tail-flick latency was determined at a concentration of 5 mg/Kg.
Method in brief: (§4)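 Mice, drug suspended in ethanol/emulphor/saline (1:1:18) and given by tail-vein injection (0.1 mL/10 g). Antinociception measured as tail-flick latency (s). Vehicle and Δ9-THC positive controls run in each daily experiment. Data given as mean ± SEM. ANOVA with Dunnett's t test against control, p < 0.05 (two-tailed).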

Mus musculus [5] = test: Tail-flick latency was determined at a concentration of 0 mg/Kg.
Method in brief: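 Antinociception in mice by tail-flick latency (s), per previously reported methods, after tail-vein injection (0.1 mL/10 g) in ethanol/emulphor/saline (1:1:18). Vehicle and Δ9-THC controls run daily. Mean ± SEM; ANOVA with Dunnett's t test, p < 0.05 two-tailed.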

Mus musculus [6] = test: Evaluated for reduction in spontaneous locomotor activity in mice at a dose of 5 mg/Kg; method in brief: as §3
Mus musculus [7] = test: Evaluated for hypothermic activity in mice at a dose of 5 mg/Kg.; method in brief: as §1
Mus musculus [8] = test: Evaluated for catalepsy activity in mice and percentage immobility was determined at a concentration of 0 mg/Kg.; method in brief: as §2
Mus musculus [9] = test: Tail-flick latency was determined at a concentration of 3 mg/Kg.; method in brief: as §4
Mus musculus [10] = test: Evaluated for reduction in spontaneous locomotor activity in mice at a dose of 3 mg/Kg; method in brief: as §3
Mus musculus [11] = test: Evaluated for catalepsy activity in mice and percentage immobility was determined at a concentration of 5 mg/Kg.; method in brief: as §2
Mus musculus [12] = test: Evaluated for hypothermic activity in mice at a dose of 0 mg/Kg.; method in brief: as §1
Mus musculus [13] = test: Evaluated for reduction in spontaneous locomotor activity in mice at a dose of 50 mg/Kg; method in brief: as §3
Mus musculus [14] = test: Evaluated for hypothermic activity in mice at a dose of 150 ug/Kg administered intraventricularly
Method in brief: (§5)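 Intraventricular injection in mice, 5 μL volume, in ethanol/emulphor/saline (1:1:18) vehicle. Change in body temperature (°C) recorded by previously reported methods, with vehicle and Δ9-THC controls. Mean ± SEM; ANOVA with Dunnett's t test versus control, p < 0.05 two-tailed.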

Mus musculus [15] = test: Evaluated for reduction in spontaneous locomotor activity in mice, at a dose of 0 ug/Kg administered intraventricularly
Method in brief: (§6)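 Mice given intraventricular injection of 5 μL in ethanol/emulphor/saline (1:1:18). Spontaneous locomotor activity recorded as counts/10 min by previously reported methods, alongside vehicle and Δ9-THC controls. Mean ± SEM; ANOVA with Dunnett's t test, p < 0.05 two-tailed.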

Mus musculus [16] = test: Evaluated for hypothermic activity in mice at a dose of 50 mg/Kg.; method in brief: as §1
Mus musculus [17] = test: Tail-flick latency was determined at a concentration of 150 ug/Kg administered intraventricularly
Method in brief: (§7)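 Mice, injected intraventricularly in 5 μL of ethanol/emulphor/saline (1:1:18) vehicle. Doses given as μg amounts. Antinociception read as tail-flick latency (s), alongside vehicle control. Values reported as mean ± SEM. ANOVA with Dunnett's t test versus control, significance at p < 0.05 (two-tailed).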

Mus musculus [18] = test: Evaluated for hypothermic activity in mice at a dose of 0 ug/Kg administered intraventricularly; method in brief: as §5
Mus musculus [19] = test: Tail-flick latency was determined at a concentration of 0 ug/Kg administered intraventricularly
Method in brief: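 Tail-flick latency (s) in mice after intraventricular injection (5 μL) of ethanol/emulphor/saline (1:1:18) vehicle, measured by previously reported methods. Mean ± SEM; ANOVA with Dunnett's t test, p < 0.05 two-tailed.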

Mus musculus [20] = test: Evaluated for catalepsy activity in mice and percentage immobility was determined at a concentration of 50 mg/Kg.; method in brief: as §2
Mus musculus [21] = test: Tail-flick latency was determined at a concentration of 50 mg/Kg.; method in brief: as §4
Mus musculus [22] = test: Evaluated for reduction in spontaneous locomotor activity in mice at a dose of 150 ug/Kg administered intraventricularly; method in brief: as §6
Mus musculus [23] = test: Evaluated for reduction in spontaneous locomotor activity in mice at a dose of 10 mg/Kg; method in brief: as §3
Mus musculus [24] = test: Tail-flick latency was determined at a concentration of 10 mg/Kg.; method in brief: as §4
Mus musculus [25] = test: Evaluated for hypothermic activity in mice at a dose of 10 mg/Kg.; method in brief: as §1
Mus musculus [26] = test: Evaluated for hypothermic activity in mice at a dose of 100 ug/Kg administered intraventricularly; method in brief: as §5
Mus musculus [27] = test: Evaluated for catalepsy activity in mice and percentage immobility was determined at a concentration of 3 mg/Kg.; method in brief: as §2
Mus musculus [28] = test: Evaluated for catalepsy activity in mice and percentage immobility was determined at a concentration of 30 mg/Kg.; method in brief: as §2
Mus musculus [29] = test: Evaluated for hypothermic activity in mice at a dose of 30 mg/Kg.; method in brief: as §1
Mus musculus [30] = test: Evaluated for hypothermic activity in mice at a dose of 0.3 mg/Kg.; method in brief: as §1
Mus musculus [31] = test: Evaluated for reduction in spontaneous locomotor activity in mice, at a dose of 150 ug/Kg administered intraventricularly; method in brief: as §6
Mus musculus [32] = test: Evaluated for hypothermic activity in mice at a dose of 50 ug/Kg administered intraventricularly; method in brief: as §5
Mus musculus [33] = test: Evaluated for reduction in spontaneous locomotor activity in mice, at a dose of 50 ug/Kg administered intraventricularly; method in brief: as §6
Mus musculus [34] = test: Evaluated for hypothermic activity in mice at a dose of 6 mg/Kg.; method in brief: as §1
Mus musculus [35] = test: Tail-flick latency was determined at a concentration of 30 mg/Kg.; method in brief: as §4
Mus musculus [36] = test: Evaluated for reduction in spontaneous locomotor activity in mice, at a dose of 3 mg/Kg; method in brief: as §3
Mus musculus [37] = test: Tail-flick latency was determined at a concentration of 50 ug/Kg administered intraventricularly; method in brief: as §7
Mus musculus [38] = test: Tail-flick latency was determined at a concentration of 0.3 mg/Kg.; method in brief: as §4
Mus musculus [39] = test: Evaluated for reduction in spontaneous locomotor activity in mice, at a dose of 100 ug/Kg administered intraventricularly; method in brief: as §6
Mus musculus [40] = test: Tail-flick latency was determined at a concentration of 6 mg/Kg.; method in brief: as §4
Mus musculus [41] = test: Evaluated for reduction in spontaneous locomotor activity in mice, at a dose of 30 mg/Kg; method in brief: as §3
Mus musculus [42] = test: Evaluated for catalepsy activity in mice and percentage immobility was determined at a concentration of 0.3 mg/Kg.; method in brief: as §2
Mus musculus [43] = test: Evaluated for reduction in spontaneous locomotor activity in mice at a dose of 0.3 mg/Kg; method in brief: as §3
Mus musculus [44] = test: Evaluated for catalepsy activity in mice and percentage immobility was determined at a concentration of 6 mg/Kg.; method in brief: as §2
Mus musculus [45] = test: Evaluated for reduction in spontaneous locomotor activity in mice, at a dose of 6 mg/Kg; method in brief: as §3
Mus musculus [46] = test: Tail-flick latency was determined at a concentration of 100 ug/Kg administered intraventricularly

Structure (SMILES): CCCCCc1cc(O)c2c(c1)OC(C)(CNCC)[C@@H]1CC=C(C)CC21 (some centres not stated)
- Temperature (Mus musculus [1]): -1.5 °C
- Immobility (Mus musculus [2]): 20%
- Spont activity (Mus musculus [3]): 52 Counts 10min-1
- Tail flick latency (Mus musculus [4]): 2.2 s
- Tail flick latency (Mus musculus [5]): 1 s
- Spont activity (Mus musculus [6]): 35 Counts 10min-1
- Temperature (Mus musculus [7]): -0.7 °C
- Immobility (Mus musculus [8]): 13%
- Tail flick latency (Mus musculus [9]): <2.8 s
- Spont activity (Mus musculus [10]): 35 Counts 10min-1
- Immobility (Mus musculus [11]): 16%
- Temperature (Mus musculus [12]): -0.9 °C

Structure (SMILES): CCCCCc1cc(O)c2c(c1)OC(C)(C)[C@@H]1CC=C(CN(CCCl)CCCl)CC21 (some centres not stated)
- Spont activity (Mus musculus [13]): <27 Counts 10min-1
- Temperature (Mus musculus [14]): -1.7 °C
- Spont activity (Mus musculus [15]): 87 Counts 10min-1
- Temperature (Mus musculus [16]): <-3.8 °C
- Spont activity (Mus musculus [3]): 56 Counts 10min-1
- Tail flick latency (Mus musculus [17]): 0 s
- Tail flick latency (Mus musculus [5]): 0.7 s
- Temperature (Mus musculus [18]): -1.5 °C
- Tail flick latency (Mus musculus [19]): 0.2 s
- Immobility (Mus musculus [20]): <24%
- Immobility (Mus musculus [8]): 4%
- Tail flick latency (Mus musculus [21]): -0.6 s
- Spont activity (Mus musculus [22]): 70 Counts 10min-1
- Temperature (Mus musculus [12]): -0.8 °C

Structure (SMILES): CCCCCc1cc(OC(C)=O)c2c(c1)OC(C)(C)[C@@H]1CC=C(CN(CCCl)CCCl)CC21.Cl (some centres not stated)
- Spont activity (Mus musculus [13]): 26 Counts 10min-1
- Temperature (Mus musculus [16]): <-3.3 °C
- Spont activity (Mus musculus [3]): 51 Counts 10min-1
- Tail flick latency (Mus musculus [5]): 0.5 s
- Immobility (Mus musculus [20]): <31%
- Immobility (Mus musculus [8]): 4%
- Tail flick latency (Mus musculus [21]): 0.6 s
- Temperature (Mus musculus [12]): -1.8 °C

Structure (SMILES): CCCCCc1cc(O)c2c(c1)OC(C)(C)[C@@H]1CC=C(CNCC)CC21.Cl (some centres not stated)
- Spont activity (Mus musculus [23]): 54 Counts 10min-1
- Spont activity (Mus musculus [3]): 49 Counts 10min-1
- Tail flick latency (Mus musculus [5]): 0.5 s
- Tail flick latency (Mus musculus [24]): <2.6 s
- Temperature (Mus musculus [25]): <-3.8 °C
- Temperature (Mus musculus [12]): -1.8 °C

Structure (SMILES): CCCCCc1cc(O)c2c(c1)OC(C)(C)[C@@H]1CCC(C)=C[C@@H]21 [DRONABINOL]
- Temperature (Mus musculus [26]): -3.6 °C
- Temperature (Mus musculus [1]): <-2.4 °C
- Immobility (Mus musculus [27]): <25%
- Immobility (Mus musculus [28]): <57%
- Temperature (Mus musculus [29]): <-5.1 °C
- Temperature (Mus musculus [30]): -1 °C
- Temperature (Mus musculus [14]): <-5.5 °C
- Spont activity (Mus musculus [15]): 103 Counts 10min-1
- Spont activity (Mus musculus [31]): <33 Counts 10min-1
- Temperature (Mus musculus [32]): -2.3 °C
- Spont activity (Mus musculus [33]): 46 Counts 10min-1
- Spont activity (Mus musculus [3]): 54 Counts 10min-1
- Tail flick latency (Mus musculus [17]): <4 s
- Tail flick latency (Mus musculus [5]): 0.6 s
- Temperature (Mus musculus [18]): -2.2 °C
- Temperature (Mus musculus [34]): <-2.9 °C
- Tail flick latency (Mus musculus [19]): -0.2 s
- Tail flick latency (Mus musculus [35]): <5.1 s
- Spont activity (Mus musculus [36]): <30 Counts 10min-1
- Tail flick latency (Mus musculus [37]): <1.6 s
- Tail flick latency (Mus musculus [38]): <2 s
- Immobility (Mus musculus [8]): 8%
- Spont activity (Mus musculus [39]): <41 Counts 10min-1
- Tail flick latency (Mus musculus [9]): <2.9 s
- Tail flick latency (Mus musculus [40]): <4.9 s
- Spont activity (Mus musculus [41]): <7 Counts 10min-1
- Immobility (Mus musculus [42]): 9%
- Spont activity (Mus musculus [43]): 70 Counts 10min-1
- Immobility (Mus musculus [44]): <42%
- Spont activity (Mus musculus [45]): <23 Counts 10min-1
- Temperature (Mus musculus [12]): -1.1 °C
- Tail flick latency (Mus musculus [46]): <2.3 s
